From ChEMBL document CHEMBL1275282, “Synthesis, characterization, oxidative degradation, antibacterial activity and acetylcholinesterase/butyrylcholinesterase inhibitory effects of some new phosphorus(V) hydrazides” (Eur J Med Chem, 2010)

Experiments:
[1] = molecular target: Acetylcholinesterase (Homo sapiens, UniProt P22303); experiment: Inhibition of human AChE by Ellman method
[2] = test system: Pseudomonas aeruginosa; experiment: Antibacterial activity against Pseudomonas aeruginosa at 10 mg/ml after 20-24 hrs by filter paper disc method.; assay type: functional; settings: read-out: DIZ
How it was run: (§1)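 Filter paper disc diffusion on nutrient agar, with nutrient-agar cultures as inocula. 6.5 mm paper discs were saturated with test solutions at 5 or 10 mg ml-1, with chloramphenicol at the same levels as reference. Plates were incubated at 37 ± 1 °C for 20–24 h. The growth-inhibition zone diameter was measured, and three diameters were averaged per sample.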

[3] = test system: Staphylococcus aureus; experiment: Antibacterial activity against Staphylococcus aureus at 10 mg/ml after 20-24 hrs by filter paper disc method; assay type: functional; settings: read-out: DIZ; how it was run: as §1
[4] = test system: Escherichia coli; experiment: Antibacterial activity against Escherichia coli at 5 mg/ml after 20-24 hrs by filter paper disc method.; assay type: functional; settings: read-out: DIZ; how it was run: as §1
[5] = test system: Bacillus subtilis; experiment: Antibacterial activity against Bacillus subtilis at 10 mg/ml after 20-24 hrs by filter paper disc method; assay type: functional; settings: read-out: DIZ; how it was run: as §1
[6] = molecular target: Cholinesterase (Homo sapiens, UniProt P06276); experiment: Inhibition of human BChE by Ellman method
How it was run: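 BChE activity was run as in the Ellman AChE format: thiocholine released from butyrylthiocholine was read with DTNB. Lyophilised enzyme was diluted in 100 mM phosphate buffer, pH 8. IC50 was taken from a plot of VI/V0 against log[I].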

[7] = Lipophilicity, log P of the compound; assay type: physicochemical; settings: octanol/water
[8] = test system: Pseudomonas aeruginosa; experiment: Antibacterial activity against Pseudomonas aeruginosa at 5 mg/ml after 20-24 hrs by filter paper disc method.; assay type: functional; settings: read-out: DIZ; how it was run: as §1
[9] = test system: Bacillus subtilis; experiment: Antibacterial activity against Bacillus subtilis at 5 mg/ml after 20-24 hrs by filter paper disc method; assay type: functional; settings: read-out: DIZ; how it was run: as §1
[10] = test system: Escherichia coli; experiment: Antibacterial activity against Escherichia coli at 10 mg/ml after 20-24 hrs by filter paper disc method; assay type: functional; settings: read-out: DIZ; how it was run: as §1
[11] = test system: Bacillus cereus; experiment: Antibacterial activity against Bacillus cereus at 10 mg/ml after 20-24 hrs by filter paper disc method; assay type: functional; settings: read-out: DIZ; how it was run: as §1
[12] = test system: Bacillus cereus; experiment: Antibacterial activity against Bacillus cereus at 5 mg/ml after 20-24 hrs by filter paper disc method; assay type: functional; settings: read-out: DIZ; how it was run: as §1
[13] = test system: Staphylococcus aureus; experiment: Antibacterial activity against Staphylococcus aureus at 5 mg/ml after 20-24 hrs by filter paper disc method; assay type: functional; settings: read-out: DIZ; how it was run: as §1
[14] = test system: Klebsiella pneumoniae; experiment: Antibacterial activity against Klebsiella pneumoniae at 5 mg/ml after 20-24 hrs by filter paper disc method; assay type: functional; settings: read-out: DIZ; how it was run: as §1
[15] = test system: Klebsiella pneumoniae; experiment: Antibacterial activity against Klebsiella pneumoniae at 10 mg/ml after 20-24 hrs by filter paper disc method; assay type: functional; settings: read-out: DIZ; how it was run: as §1

Acetylcholinesterase, sequence (P22303 whole entry): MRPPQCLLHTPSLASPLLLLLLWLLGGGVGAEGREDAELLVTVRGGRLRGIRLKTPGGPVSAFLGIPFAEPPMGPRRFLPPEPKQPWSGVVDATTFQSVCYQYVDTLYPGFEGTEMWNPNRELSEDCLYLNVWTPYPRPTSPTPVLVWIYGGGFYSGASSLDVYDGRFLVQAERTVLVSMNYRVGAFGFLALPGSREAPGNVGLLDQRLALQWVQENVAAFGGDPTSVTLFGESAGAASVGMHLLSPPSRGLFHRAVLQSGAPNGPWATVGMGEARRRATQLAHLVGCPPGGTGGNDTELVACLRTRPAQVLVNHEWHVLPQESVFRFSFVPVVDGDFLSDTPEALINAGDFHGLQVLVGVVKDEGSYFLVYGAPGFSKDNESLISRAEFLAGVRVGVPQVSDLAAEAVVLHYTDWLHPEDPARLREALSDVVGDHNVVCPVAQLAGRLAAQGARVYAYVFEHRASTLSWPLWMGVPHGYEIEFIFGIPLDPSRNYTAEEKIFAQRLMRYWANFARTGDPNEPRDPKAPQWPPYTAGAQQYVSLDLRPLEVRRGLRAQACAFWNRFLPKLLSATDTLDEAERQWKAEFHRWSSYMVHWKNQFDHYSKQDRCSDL
Cholinesterase, sequence (P06276 whole entry): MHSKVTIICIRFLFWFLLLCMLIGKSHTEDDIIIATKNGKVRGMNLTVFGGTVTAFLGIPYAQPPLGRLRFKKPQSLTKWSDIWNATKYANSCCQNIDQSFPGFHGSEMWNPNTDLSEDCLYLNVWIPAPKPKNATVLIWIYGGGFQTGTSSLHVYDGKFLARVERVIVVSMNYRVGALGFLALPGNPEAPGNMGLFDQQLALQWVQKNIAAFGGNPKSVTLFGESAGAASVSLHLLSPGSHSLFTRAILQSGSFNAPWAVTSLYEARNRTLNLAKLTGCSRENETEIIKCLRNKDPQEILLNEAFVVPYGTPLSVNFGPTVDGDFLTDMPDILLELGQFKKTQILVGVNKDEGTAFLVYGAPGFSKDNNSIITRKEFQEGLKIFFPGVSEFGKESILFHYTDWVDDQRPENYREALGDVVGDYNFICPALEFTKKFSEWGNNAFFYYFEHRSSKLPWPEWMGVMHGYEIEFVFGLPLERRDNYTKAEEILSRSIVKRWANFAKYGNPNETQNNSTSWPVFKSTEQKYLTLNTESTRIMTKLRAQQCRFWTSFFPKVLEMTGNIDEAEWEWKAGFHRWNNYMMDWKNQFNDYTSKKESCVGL

O=P(O)(NN1CCCCC1)Oc1ccccc1
IC50 [1]: 5.49 mM | zone of inhibition at 10000 µg/mL [2]: 10 mm | zone of inhibition at 10000 µg/mL [3]: 8 mm | zone of inhibition at 5000 µg/mL [4]: 7 mm | zone of inhibition at 10000 µg/mL [5]: 15 mm | IC50 [6]: 1.58 mM | logP [7]: 1.29 | zone of inhibition at 5000 µg/mL [8]: 5 mm | zone of inhibition at 5000 µg/mL [9]: 7 mm | zone of inhibition at 10000 µg/mL [10]: 11 mm

O=P(NN1CCOCC1)(NN1CCOCC1)Oc1ccccc1Cl
zone of inhibition at 5000 µg/mL [4]: 7 mm | zone of inhibition at 10000 µg/mL [11]: 10 mm | zone of inhibition at 10000 µg/mL [10]: 10 mm | zone of inhibition at 5000 µg/mL [12]: 7 mm

Cc1ccc(OP(=O)(NN2CCOCC2)NN2CCOCC2)cc1
zone of inhibition at 5000 µg/mL [13]: 10 mm | zone of inhibition at 5000 µg/mL [14]: 7 mm | zone of inhibition at 10000 µg/mL [3]: 13 mm | zone of inhibition at 5000 µg/mL [4]: 6 mm | zone of inhibition at 10000 µg/mL [5]: 18 mm | zone of inhibition at 10000 µg/mL [15]: 14 mm | zone of inhibition at 5000 µg/mL [9]: 8 mm | zone of inhibition at 10000 µg/mL [10]: 11 mm

O=P(NN1CCCCC1)(NN1CCCCC1)Oc1ccccc1
zone of inhibition at 5000 µg/mL [13]: 11 mm | zone of inhibition at 5000 µg/mL [14]: 5 mm | zone of inhibition at 10000 µg/mL [3]: 17 mm | zone of inhibition at 5000 µg/mL [4]: 7 mm | zone of inhibition at 10000 µg/mL [5]: 13 mm | zone of inhibition at 10000 µg/mL [11]: 14 mm | zone of inhibition at 10000 µg/mL [15]: 15 mm | zone of inhibition at 5000 µg/mL [9]: 6 mm | zone of inhibition at 10000 µg/mL [10]: 15 mm | zone of inhibition at 5000 µg/mL [12]: 5 mm

O=C(NP(=O)(NN1CCOCC1)NN1CCOCC1)c1ccccc1
IC50 [1]: 18.6 mM | zone of inhibition at 10000 µg/mL [3]: 8 mm | zone of inhibition at 5000 µg/mL [4]: 6 mm | zone of inhibition at 10000 µg/mL [5]: 13 mm | IC50 [6]: 2.14 mM | logP [7]: -0.78 | zone of inhibition at 5000 µg/mL [9]: 7 mm | zone of inhibition at 10000 µg/mL [10]: 11 mm

O=C(NP(=O)(NN1CCOCC1)NN1CCOCC1)c1ccc(Cl)cc1
zone of inhibition at 5000 µg/mL [4]: 6 mm | zone of inhibition at 10000 µg/mL [5]: 12 mm | zone of inhibition at 10000 µg/mL [11]: 8 mm | zone of inhibition at 5000 µg/mL [9]: 5 mm | zone of inhibition at 10000 µg/mL [10]: 13 mm

COc1ccc(C(=O)NP(=O)(NN2CCOCC2)NN2CCOCC2)cc1
zone of inhibition at 10000 µg/mL [5]: 13 mm | zone of inhibition at 10000 µg/mL [11]: 7 mm | zone of inhibition at 5000 µg/mL [9]: 7 mm | zone of inhibition at 10000 µg/mL [10]: 7 mm

O=C(NP(=O)(NN1CCCCC1)NN1CCCCC1)c1ccccc1
IC50 [1]: 1.95 mM | zone of inhibition at 10000 µg/mL [3]: 7 mm | zone of inhibition at 10000 µg/mL [5]: 19 mm | IC50 [6]: 0.43 mM | logP [7]: 1.35 | zone of inhibition at 5000 µg/mL [9]: 9 mm

O=P(NN1CCOCC1)(NN1CCOCC1)c1ccccc1
IC50 [6]: 2.45 mM | logP [7]: -1.12

O=P(NN1CCOCC1)(NN1CCOCC1)Oc1ccccc1
IC50 [1]: 9.55 mM | IC50 [6]: 1.62 mM | logP [7]: -0.54

O=C(N[C@H](CO)[C@H](O)c1ccc([N+](=O)[O-])cc1)C(Cl)Cl [CHLORAMPHENICOL]
zone of inhibition at 5000 µg/mL [13]: 17 mm | zone of inhibition at 5000 µg/mL [14]: 11 mm | zone of inhibition at 10000 µg/mL [2]: 7 mm | zone of inhibition at 10000 µg/mL [3]: 22 mm | zone of inhibition at 5000 µg/mL [4]: 13 mm | zone of inhibition at 10000 µg/mL [5]: 17 mm | zone of inhibition at 10000 µg/mL [11]: 15 mm | zone of inhibition at 10000 µg/mL [15]: 15 mm | zone of inhibition at 5000 µg/mL [9]: 14 mm | zone of inhibition at 10000 µg/mL [10]: 17 mm | zone of inhibition at 5000 µg/mL [12]: 12 mm
